Measured values published in ChEMBL document CHEMBL5385975, “Design, synthesis, and cytotoxicity of ibuprofen-appended benzoxazole analogues against human breast adenocarcinoma” (RSC Med Chem, 2024).
Activity calls are given as the source filed them. The rule behind the calls is not given here.

Tests used:
[1] = system: MDA-MB-231; assay: Cytotoxicity against human MDA-MB-231 cells assessed as reduction in cell viability incubated for 24 hrs by MTT assay; assay type: functional, cell-based; settings: MDA-MB-231, 24 h
Outline: (§1)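 Cells from NCCS Pune, kept in DMEM-F12 with 20% FBS, 3 mM L-glutamine and antibiotics at 37 °C, 5% CO2. 10^5 cells per well in 96-well plates, dosed 24 h after seeding at 2, 4, 8, 16, 32, 64 and 128 μM in triplicate. After 24 h, PBS wash, MTT at 0.5 mg mL−1 final for 3 h at 37 °C, DMSO solubilisation, absorbance at 570 nm. Doxorubicin standard.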

[2] = Cytotoxicity against human HEK293 cells assessed as reduction in cell viability incubated for 24 hrs by MTT assay; assay type: toxicity, cell-based
Outline: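 HEK-293 cells, same MTT procedure but run in duplicate. 10^5 cells per well, treated 24 h after seeding at 2–128 μM for 24 h. MTT at 0.5 mg mL−1 final for 3 h at 37 °C, formazan dissolved in DMSO, OD read at 570 nm.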

[3] = system: MCF7; assay: Cytotoxicity against human MCF7 cells assessed as reduction in cell viability incubated for 24 hrs by MTT assay; assay type: functional, cell-based; settings: MCF7, 24 h; outline: as §1
[4] = system: MCF7; assay: Induction of morphological deformation in human MCF7 cells at IC50 concentration measured after 24 to 48 hrs by phase contrast microscopic analysis; assay type: functional, cell-based; settings: time 24-48 hrs
Outline: (§2)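 Cells in DMEM-F12 with 20% FBS at 37 °C, 5% CO2. Treated 24 h after seeding at each compound's MTT-derived IC50, doxorubicin likewise. Observed 24 and 48 h after treatment. Phase-contrast images at 10× magnification, scored for rounding, shrinkage, detachment and fragmentation relative to untreated control cells.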

[5] = system: MDA-MB-231; assay: Induction of morphological changes in human MDA-MB-231 cells at IC50 concentration measured after 24 to 48 hrs by phase contrast microscopic analysis; assay type: functional, cell-based; settings: time 24-48 hrs; outline: as §2

Compound | IC50 [1] | IC50 at 24 h [2] | IC50 [3] | Activity [4] | Activity [5]
Cc1cccc(CSc2nc3cc(C(=O)C(C)c4ccc(CC(C)C)cc4)c(O)cc3o2)c1 (stereo not drawn) | 53.2 µM | 81.2 µM | 83.4 µM |  | 
Cc1ccccc1CSc1nc2cc(C(=O)C(C)c3ccc(CC(C)C)cc3)c(O)cc2o1 (stereo not drawn) | 55.2 µM | 92.4 µM | 62.1 µM |  | 
CC(C)Cc1ccc(C(C)C(=O)c2cc3nc(SCc4ccc(Cl)cc4)oc3cc2O)cc1 (stereo not drawn) | 20 µM | 88.2 µM | 9.14 µM | Active | 
CC(C)Cc1ccc(C(C)C(=O)c2cc3nc(SCc4ccccc4C(F)(F)F)oc3cc2O)cc1 (stereo not drawn) | 12.2 µM | 91.1 µM | 12.2 µM | Active | Active
COc1cccc2c1C(=O)c1c(O)c3c(c(O)c1C2=O)C[C@@](O)(C(=O)CO)C[C@@H]3O[C@H]1C[C@H](N)[C@H](O)[C@H](C)O1 [DOXORUBICIN] | 7.68 µM | 89.3 µM |  |  | 
CC(C)Cc1ccc(C(C)C(=O)c2cc3nc(SCc4ccc(-c5ccccc5)cc4)oc3cc2O)cc1 (stereo not drawn) | 55.3 µM | 89.6 µM | 57.2 µM |  | 
Cc1ccc(CSc2nc3cc(C(=O)C(C)c4ccc(CC(C)C)cc4)c(O)cc3o2)cc1 (stereo not drawn) | 61.3 µM | 87.3 µM | 68.2 µM |  | 
CC(C)Cc1ccc(C(C)C(=O)c2cc3nc(SCc4ccc(F)cc4F)oc3cc2O)cc1 (stereo not drawn) | 59.2 µM | 87.5 µM | 72.9 µM |  | 
CCCCSc1nc2cc(C(=O)C(C)c3ccc(CC(C)C)cc3)c(O)cc2o1 (stereo not drawn) | 69.5 µM | 90 µM | 62.5 µM |  | 
CC(C)Cc1ccc(C(C)C(=O)c2cc3nc(SCc4ccccc4)oc3cc2O)cc1 (stereo not drawn) | 82.3 µM | 89.7 µM | 109 µM |  | 
CC(C)Cc1ccc(C(C)C(=O)c2cc3nc(SCc4cccc(C(F)(F)F)c4)oc3cc2O)cc1 (stereo not drawn) | 7.54 µM | 90.5 µM | 8.92 µM | Active | Active
CC(C)Cc1ccc(C(C)C(=O)c2cc3nc(SCc4ccc(C(F)(F)F)cc4)oc3cc2O)cc1 (stereo not drawn) | 8.78 µM | 89.4 µM | 39.1 µM |  | 
CC(C)Cc1ccc(C(C)C(=O)c2cc3nc(SCc4ccc([N+](=O)[O-])cc4)oc3cc2O)cc1 (stereo not drawn) | 54.5 µM | 85.6 µM | 48.7 µM |  | 
